From ChEMBL document CHEMBL5620435, “Elucidating the Mechanism of Metabolism of Cannabichromene by Human Cytochrome P450s” (J Nat Prod, 2024)
Active and inactive are the calls of the source. The rule behind the calls is not given here.

Legend:
[1] = molecular target: T1, Cytochrome P450 2J2 (Homo sapiens, UniProt P51589); test: Binding affinity to CYP2J2 (unknown origin) assessed as fold increase in apparent dissociation constant by spectroscopic titration analysis in presence of cytochrome P450 reductase; format: ADME
T1 sequence (P51589 whole entry): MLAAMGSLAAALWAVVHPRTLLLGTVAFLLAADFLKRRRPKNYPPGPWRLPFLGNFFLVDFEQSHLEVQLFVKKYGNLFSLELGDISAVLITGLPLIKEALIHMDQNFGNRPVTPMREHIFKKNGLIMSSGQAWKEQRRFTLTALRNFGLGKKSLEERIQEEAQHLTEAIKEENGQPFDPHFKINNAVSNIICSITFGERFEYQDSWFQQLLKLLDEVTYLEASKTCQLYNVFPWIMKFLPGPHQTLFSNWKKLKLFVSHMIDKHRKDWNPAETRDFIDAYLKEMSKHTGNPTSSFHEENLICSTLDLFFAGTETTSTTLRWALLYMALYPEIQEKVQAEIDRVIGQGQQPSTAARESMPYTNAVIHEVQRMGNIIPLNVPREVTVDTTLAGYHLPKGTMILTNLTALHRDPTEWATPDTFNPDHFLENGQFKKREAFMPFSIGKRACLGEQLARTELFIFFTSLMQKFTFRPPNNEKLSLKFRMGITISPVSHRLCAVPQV
Procedure, shortened: (§1)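 His-tagged CYPs were expressed in E. coli and Ni-NTA purified. Buffer-exchanged CYP was in 0.1 M phosphate pH 7.4. CPR was added and the pair was preincubated 5 min; final protein was 5–6 μM each. CBC (ethanol stock, ≤1% final) was titrated 0–100 μM with 5 min at 37 °C per step. The Soret shift from ~417 to ~390 nm was recorded as a difference spectrum. Kd(app) came from a one-site binding fit and was compared with CYP alone (4–5 μM protein).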

[2] = Drug metabolism in C57BL/6J mouse plasma assessed as 5-(5-hydroxy-2-methyl-7-pentyl-2H-chromen-2-yl)-2-methylpentane-2,3-diol metabolite formation at 20 mg/kg, iv administered via tail vein measured after 0.5 to 2 hrs by LC/MS/MS analysis; format: ADME, organism-based; conditions: in vivo, time 0.5-2 hrs
Procedure, shortened: (§2)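 Female C57BL/6J mice, 8–10 weeks old, received CBC at 20 mg/kg in PBS with 6% Tween-80, IV via the tail vein or IP (n = 3 per route). Blood was taken terminally by cardiac puncture into heparin at 0.5 and 2 h. Plasma (200 μL) was extracted with hexane/ethyl acetate (80:20). CBC and metabolites were quantified by targeted LC-MS/MS (C6-phenyl column, positive ESI) as means ±SE.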

[3] = molecular target: Cytochrome P450 3A4 (Homo sapiens, UniProt P08684); test: Binding affinity to CYP3A4 (unknown origin) assessed as fold increase in apparent dissociation constant by spectroscopic titration analysis in presence of cytochrome P450 reductase; format: ADME; procedure, shortened: as §1
[4] = molecular target: Cytochrome P450 2D6 (Homo sapiens, UniProt P10635); test: Binding affinity to CYP2D6 (unknown origin) assessed as fold increase in apparent dissociation constant by spectroscopic titration analysis in presence of cytochrome P450 reductase; format: ADME; procedure, shortened: as §1
[5] = Stability in C57BL/6J mouse plasma assessed as compound consumption by measuring reduction in parent compound level at 20 mg/kg, ip measured after 0.5 to 2 hrs by LC-MS/MS analysis; format: ADME, organism-based; conditions: in vivo, time 0.5-2 hrs; procedure, shortened: as §2
[6] = molecular target: Cannabinoid receptor 1 (Homo sapiens, UniProt P21554); test: Displacement of d [3H]CP-55,940 from CBR1 (unknown origin) expressed in Sf9 cell membrane assessed as inhibition constant by Topcount scintillation counting analysis; format: cell membranes
[7] = molecular target: Cannabinoid receptor 2 (Homo sapiens, UniProt P34972); test: Binding affinity to CBR2 (unknown origin)
[8] = Drug metabolism assessed as benzylic hydroxylation mediated 7-(1-hydroxypentyl)-2-methyl-2-(4-methylpent-3-en-1-yl)-2H-chromen-5-ol metabolite formation; format: ADME; conditions: 40 min, dose 5-80 µM
Procedure, shortened: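 Pooled human liver microsomes (mixed-gender, 50 donors) gave 0.4 μM CYP final in 0.1 M phosphate pH 7.4. CBC 40 μM final was preincubated 10 min. NADPH 1 mM final was added and the reaction ran 30 min at 37 °C. It was quenched and extracted three times with hexane/ethyl acetate (80:20), dried, resuspended in 95% ethanol and analysed by LC-MS (C18, positive ESI).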

[9] = Drug metabolism in C57BL/6J mouse plasma assessed as 5-(5-hydroxy-2-methyl-7-pentyl-2H-chromen-2-yl)-2-methylpentane-2,3-diol metabolite formation at 20 mg/kg, ip measured after 0.5 to 2 hrs by LC/MS/MS analysis; format: ADME, organism-based; conditions: in vivo, time 0.5-2 hrs; procedure, shortened: as §2
[10] = Drug metabolism in C57BL/6J mouse plasma assessed as (E)-2-(5-hydroxy-4-methylpent-3-en-1-yl)-2-methyl-7-pentyl-2H-chromen-5-ol metabolite formation at 20 mg/kg, iv administered via tail vein measured after 0.5 hrs by LC/MS/MS analysis; format: ADME, organism-based; conditions: in vivo; procedure, shortened: as §2
[11] = Drug metabolism in C57BL/6J mouse plasma assessed as (E)-2-(5-hydroxy-4-methylpent-3-en-1-yl)-2-methyl-7-pentyl-2H-chromen-5-ol metabolite formation at 20 mg/kg, ip measured after 0.5 hrs by LC/MS/MS analysis; format: ADME, organism-based; conditions: in vivo; procedure, shortened: as §2
[12] = test system: BV-2; test: Cytotoxicity against mouse BV-2 cells assessed as reduction in cell viability at 0.1 to 5 uM incubated for 24 hrs by MTT assay; format: toxicity, cell-based; conditions: bv-2, 24 h, dose 0.1-5 µM
Procedure, shortened: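 BV-2 cells were seeded at about 10 000/well and grown for 24 h. They were preincubated 4 h with cannabinoids at 0.1, 1.0, 2.5 or 5.0 μM (0.1% ethanol), then held 24 h with or without LPS (25 ng/mL). MTT reagent was added for 4 h at 37 °C, the formazan was dissolved, and absorbance was read at 570 nm.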

[13] = Drug metabolism in C57BL/6J mouse plasma assessed as (E)-2-(5-hydroxy-4-methylpent-3-en-1-yl)-2-methyl-7-pentyl-2H-chromen-5-ol metabolite formation at 20 mg/kg, ip measured after 2 hrs by LC/MS/MS analysis; format: ADME, organism-based; conditions: in vivo; procedure, shortened: as §2
[14] = Drug metabolism in C57BL/6J mouse plasma assessed as (E)-2-(5-hydroxy-4-methylpent-3-en-1-yl)-2-methyl-7-pentyl-2H-chromen-5-ol metabolite formation at 20 mg/kg, iv administered via tail vein measured after 2 hrs by LC/MS/MS analysis; format: ADME, organism-based; conditions: in vivo; procedure, shortened: as §2
[15] = molecular target: T2, Cytochrome P450 2C8 (Homo sapiens, UniProt P10632); test: Binding affinity to CYP2C8 (unknown origin) assessed as fold increase in apparent dissociation constant by spectroscopic titration analysis in presence of cytochrome P450 reductase; format: ADME; procedure, shortened: as §1
T2 sequence (P10632 whole entry): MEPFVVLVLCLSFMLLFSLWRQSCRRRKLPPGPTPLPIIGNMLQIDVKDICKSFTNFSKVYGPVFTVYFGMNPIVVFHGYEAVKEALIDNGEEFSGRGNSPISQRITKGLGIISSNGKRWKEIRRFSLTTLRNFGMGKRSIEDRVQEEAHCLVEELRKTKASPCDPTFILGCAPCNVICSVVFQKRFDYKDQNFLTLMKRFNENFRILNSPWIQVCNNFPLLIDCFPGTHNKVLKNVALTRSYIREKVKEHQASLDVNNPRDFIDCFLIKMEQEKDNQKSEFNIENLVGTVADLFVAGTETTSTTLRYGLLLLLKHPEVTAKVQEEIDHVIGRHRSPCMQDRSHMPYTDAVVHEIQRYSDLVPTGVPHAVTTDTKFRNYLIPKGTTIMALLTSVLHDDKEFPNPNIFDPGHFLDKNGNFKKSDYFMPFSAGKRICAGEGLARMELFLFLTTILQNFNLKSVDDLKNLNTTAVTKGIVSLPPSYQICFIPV

[16] = Drug metabolism in C57BL/6J mouse plasma assessed as 2-(2-(3,3-dimethyloxiran-2-yl)ethyl)-2-methyl-7-pentyl-2H-chromen-5-ol metabolite formation at 20 mg/kg, ip measured after 0.5 to 2 hrs by LC/MS/MS analysis; format: ADME, organism-based; conditions: in vivo, time 0.5-2 hrs; procedure, shortened: as §2
[17] = molecular target: T1, Cytochrome P450 2J2; test: Drug metabolism assessed as ratio of CYP2J2 (unknown origin) mediated (E)-2-(5-hydroxy-4-methylpent-3-en-1-yl)-2-methyl-7-pentyl-2H-chromen-5-ol formation to 2-(2-(3,3-dimethyloxiran-2-yl)ethyl)-2-methyl-7-pentyl-2H-chromen-5-ol formation; format: ADME
Procedure, shortened: (§3)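 Recombinant CYP (0.5 μM final) was reconstituted in POPC:POPS (8:2) with CPR (0.6 μM) in 0.1 M potassium phosphate pH 7.4. CBC (5–80 μM) was preincubated 10 min at 37 °C and the reaction started with NADPH. Products were extracted three times with hexane/ethyl acetate (80:20), dried, resuspended in ethanol and analysed by LC-MS/MS.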

[18] = Drug metabolism in C57BL/6J mouse plasma assessed as 2-(2-(3,3-dimethyloxiran-2-yl)ethyl)-2-methyl-7-pentyl-2H-chromen-5-ol metabolite formation at 20 mg/kg, iv administered via tail vein measured after 0.5 to 2 hrs by LC/MS/MS analysis; format: ADME, organism-based; conditions: in vivo, time 0.5-2 hrs; procedure, shortened: as §2
[19] = molecular target: T2, Cytochrome P450 2C8; test: Drug metabolism assessed as ratio of CYP2C8 (unknown origin) mediated (E)-2-(5-hydroxy-4-methylpent-3-en-1-yl)-2-methyl-7-pentyl-2H-chromen-5-ol formation to 2-(2-(3,3-dimethyloxiran-2-yl)ethyl)-2-methyl-7-pentyl-2H-chromen-5-ol formation; format: ADME; procedure, shortened: as §3
[20] = test system: BV-2; test: Antiinflammatory activity in LPS-induced mouse BV-2 cells assessed as reduction in IL-6 production preincubated for 4 hrs followed by LPS stimulation for 24 hrs by ELISA; format: functional, cell-based; conditions: dose 0.1-5 µM, time 28.0 hrs
Procedure, shortened: (§4)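 BV-2 microglia in high-glucose DMEM with 5% heat-inactivated FBS, 37 °C, 5% CO2. Cells (50 000/well) were pretreated with cannabinoids at 0.1, 1.0, 2.5 or 5.0 μM (ethanol 0.1% final) for 4 h, then stimulated with LPS (25 ng/mL) for 24 h. Medium was collected. NO was read by Griess assay at 540 nm against a sodium nitrite calibration curve. IL-6, TNFα and Arg1 were measured by ELISA.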

[21] = test system: BV-2; test: Antiinflammatory activity in LPS-induced mouse BV-2 cells assessed as reduction in TNF-alpha production preincubated for 4 hrs followed by LPS stimulation for 24 hrs by ELISA; format: functional, cell-based; conditions: dose 0.1-5 µM, time 28.0 hrs; procedure, shortened: as §4
[22] = test system: BV-2; test: Antiinflammatory activity in LPS-induced mouse BV-2 cells assessed as increase in Arg-1 production preincubated for 4 hrs followed by LPS stimulation for 24 hrs by ELISA; format: functional, cell-based; conditions: dose 0.1-5 µM, time 28.0 hrs; procedure, shortened: as §4
[23] = test system: BV-2; test: Antiinflammatory activity in LPS-induced mouse BV-2 cells assessed as reduction in NO production preincubated for 4 hrs followed by LPS stimulation for 24 hrs by Griess reagent based assay; format: functional, cell-based; conditions: dose 0.1-5 µM, time 28.0 hrs; procedure, shortened: as §4

Chain of Cannabinoid receptor 2 (P34972 whole entry): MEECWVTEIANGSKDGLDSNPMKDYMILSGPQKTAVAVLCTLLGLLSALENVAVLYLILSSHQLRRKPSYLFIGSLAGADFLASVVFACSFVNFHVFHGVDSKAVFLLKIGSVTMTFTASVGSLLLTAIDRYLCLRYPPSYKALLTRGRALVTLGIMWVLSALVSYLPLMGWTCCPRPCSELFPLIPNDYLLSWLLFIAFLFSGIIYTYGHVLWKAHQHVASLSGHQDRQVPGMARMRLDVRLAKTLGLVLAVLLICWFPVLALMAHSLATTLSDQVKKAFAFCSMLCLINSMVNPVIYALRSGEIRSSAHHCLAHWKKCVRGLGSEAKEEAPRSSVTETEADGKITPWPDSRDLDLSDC
Chain of Cytochrome P450 2D6 (P10635 whole entry): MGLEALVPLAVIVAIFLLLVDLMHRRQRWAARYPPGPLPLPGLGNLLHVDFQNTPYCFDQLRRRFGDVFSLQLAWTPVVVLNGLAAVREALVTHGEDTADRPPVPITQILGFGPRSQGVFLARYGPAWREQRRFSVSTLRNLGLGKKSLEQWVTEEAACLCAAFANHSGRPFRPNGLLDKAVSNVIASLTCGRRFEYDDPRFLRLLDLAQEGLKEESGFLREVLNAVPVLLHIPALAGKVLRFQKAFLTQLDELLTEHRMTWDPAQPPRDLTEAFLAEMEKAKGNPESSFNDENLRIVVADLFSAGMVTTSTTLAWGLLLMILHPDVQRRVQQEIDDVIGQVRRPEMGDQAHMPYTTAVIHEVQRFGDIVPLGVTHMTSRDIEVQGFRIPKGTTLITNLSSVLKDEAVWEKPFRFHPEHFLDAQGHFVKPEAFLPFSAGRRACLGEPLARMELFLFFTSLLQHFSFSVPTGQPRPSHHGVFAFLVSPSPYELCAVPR
Chain of Cannabinoid receptor 1 (P21554 whole entry): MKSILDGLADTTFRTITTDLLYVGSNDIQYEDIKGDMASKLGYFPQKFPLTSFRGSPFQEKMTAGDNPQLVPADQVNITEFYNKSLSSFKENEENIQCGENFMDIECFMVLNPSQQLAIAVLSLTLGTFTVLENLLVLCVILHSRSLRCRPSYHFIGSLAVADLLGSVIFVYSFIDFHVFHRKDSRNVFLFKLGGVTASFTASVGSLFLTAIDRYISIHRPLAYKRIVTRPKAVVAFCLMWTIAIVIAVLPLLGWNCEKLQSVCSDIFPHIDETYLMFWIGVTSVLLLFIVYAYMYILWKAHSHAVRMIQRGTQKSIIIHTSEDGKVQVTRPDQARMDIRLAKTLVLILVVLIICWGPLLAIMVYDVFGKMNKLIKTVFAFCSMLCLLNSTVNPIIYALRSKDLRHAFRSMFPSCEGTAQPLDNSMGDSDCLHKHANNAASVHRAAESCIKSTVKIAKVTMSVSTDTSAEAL
Chain of Cytochrome P450 3A4 (P08684 whole entry): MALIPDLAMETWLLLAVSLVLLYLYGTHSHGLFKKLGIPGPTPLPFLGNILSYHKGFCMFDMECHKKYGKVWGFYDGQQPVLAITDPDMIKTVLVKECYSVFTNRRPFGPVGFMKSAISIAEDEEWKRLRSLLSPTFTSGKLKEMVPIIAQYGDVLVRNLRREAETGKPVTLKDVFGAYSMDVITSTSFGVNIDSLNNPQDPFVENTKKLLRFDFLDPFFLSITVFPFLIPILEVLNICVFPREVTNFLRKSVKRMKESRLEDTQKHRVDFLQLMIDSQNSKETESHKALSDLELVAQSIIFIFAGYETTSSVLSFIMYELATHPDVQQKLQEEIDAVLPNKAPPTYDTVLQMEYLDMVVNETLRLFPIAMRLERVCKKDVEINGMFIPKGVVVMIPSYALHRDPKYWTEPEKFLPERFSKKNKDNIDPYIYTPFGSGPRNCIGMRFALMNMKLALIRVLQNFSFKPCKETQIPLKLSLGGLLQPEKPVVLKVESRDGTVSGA

SMILES: CCCCCc1cc(O)c2c(c1)OC(C)(CCC=C(C)C)C=C2 (configuration not stated) [CANNABICHROMENE]
- fold change (FC) [1]: 3
- Drug metabolism [2]: Metabolite_Detected
- fold change (FC) [3]: 5
- fold change (FC) [4]: 3
- Drug metabolism [5]: Metabolite_Detected
- Ki [6]: ~713 nM
- Ki [7]: ~100 nM
- Drug metabolism [8]: Metabolite_Detected
- Drug metabolism [9]: Metabolite_Detected
- Drug metabolism [10]: Metabolite_Detected
- Drug metabolism [11]: Metabolite_Detected
- Activity [12]: Non-Toxic
- Drug metabolism [13]: Metabolite_Notdetected
- Drug metabolism [14]: Metabolite_Notdetected
- fold change (FC) [15]: 5
- Drug metabolism [16]: Metabolite_Detected
- Ratio [17]: ~ 50
- Drug metabolism [18]: Metabolite_Detected
- Ratio [19]: ~ 5

SMILES: CCCCC(O)c1cc(O)c2c(c1)OC(C)(CCC=C(C)C)C=C2 (configuration not stated)
- Activity [20]: Active
- Activity [21]: Dose-Dependent Effect
- Activity [22]: Dose-Dependent Effect
- Activity [12]: Non-Toxic

SMILES: C=C(C)C(O)CCC1(C)C=Cc2c(O)cc(CCCCC)cc2O1 (configuration not stated)
- Activity [20]: Active
- Activity [21]: Dose-Dependent Effect
- Activity [23]: Dose-Dependent Effect
- Activity [12]: Non-Toxic
